This is an account of results in ChEMBL document CHEMBL1138329, “Pharmacokinetic/pharmacodynamic model-guided identification of hypoxia-selective 1,2,4-benzotriazine 1,4-dioxides with antitumor activity: the role of extravascular transport” (J Med Chem, 2007).

As usually defined, the solubility is the concentration that dissolves in the medium under given conditions. Broadly, the IC50 is the concentration that gives 50% inhibition. Lower therefore signals greater potency in that assay. As a reminder, the Cmax is the highest concentration seen after dosing. As a reminder, the half-life is how long it takes for the measured level to halve. The low end stands for rapid decline, the high end for slow decline. In general, AUC refers to concentration integrated over time. A low value points to low exposure.

The nature of data set [1]: Solubility in culture medium in presence of 5% fetal calf serum. It is filed as physicochemical. Conditions: culture medium with 5% fetal calf serum.
Data set [2] has as its system HT-29. The data set can be described thus: Cytotoxicity against human HT29 cells under hypoxic conditions after 4 hrs. The class given is functional, cell-based. The following applies: HT-29, 4 h.
For data set [3], the system named is HT-29. The data set can be described thus: Ratio of IC50 for HT29 cells under oxic conditions to hypoxic conditions after 4 hrs. It is filed as functional, Homo sapiens.
Data set [4] concerns SiHa. The data set can be described thus: Cytotoxicity against human SiHa cells under hypoxic conditions after 4 hrs. The class given is functional, cell-based.
Data set [5] has as its system SiHa. The data set can be described thus: Ratio of IC50 for SiHa cells under oxic conditions to hypoxic conditions after 4 hrs. It is filed as functional, Homo sapiens.
In data set [6] the test system is HT-29. The data set can be described thus: Effect on human HT29 cells under hypoxic conditions assessed as drug level causing 10% clonogenic survival. The class given is functional. The method, boiled down: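 HT29 suspensions (1 or 2 × 10^6 cells/mL) in serum-free medium were stirred under 5% CO2/95% N2 for 90 min. Drug was added from deoxygenated DMSO stock at a level giving about 10% survival at 1 h, and samples were taken up to 3 h. Clonogenic survival (14 days, methylene blue) was fitted with the HPLC concentration–time data, and the 10% survival exposure was interpolated.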

In another data set the test system is Mus musculus. The data set can be described thus: Toxicity in ip dosed CD1 mouse. The class given is organism-based. Conditions: in vivo. In short, it runs like this: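 MTD in CD-1 homozygous nude mice after single i.p. doses (HCl salts in saline, 5% DMSO/saline or lactate buffer pH 4.0), escalated in 1.33-fold increments. MTD taken as the highest dose causing no death, no body weight loss >15% and no other severe morbidity in any of 6 mice.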

Data set [7] is described as follows: Cmax in CD1 mouse at 316 umol/kg, ip. The class given is ADME, organism-based. On the set-up: dose 316 umol/kg, route intraperitoneal. Conditions: in vivo. In short, it runs like this:
(§1)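 Single i.p. dose to CD-1 homozygous nude mice, drug as HCl salt in 0.9% saline, 5% DMSO/saline or lactate buffer (pH 4.0). Plasma total drug measured by HPLC at 75 or 100% of MTD (MTD from 1.33-fold dose steps, 6 mice). Noncompartmental analysis gave AUC, Cmax and t1/2.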

Data set [8] in a line: Half life in CD1 mouse at 316 umol/kg, ip. It is filed as ADME, organism-based. Conditions: in vivo. In short, it runs like this: as §1
The nature of data set [9]: AUC in CD1 mouse at 316 umol/kg, ip. The class given is ADME, organism-based. The following applies: plasma. In short, it runs like this:
as §1

Data set [10] relates to HT-29. The data set can be described thus: Diffusion coefficient, D in HT29 multicellular layers. The following applies: human. It is filed as ADME, cell-based. In short, it runs like this:
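HT29 multicellular layers were grown 3 days on collagen-coated Teflon membranes, equilibrated 60 min under 95% O2/5% CO2 at 37 °C, then placed in a diffusion chamber. Donor and receiver were sampled up to 5 h and assayed by HPLC. D came from fitting both profiles to a Fickian model with membrane and MCL in series, corrected by support-only Ds.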

The nature of data set [11]: Cmax in CD1 mouse at 562 umol/kg, ip. The class given is ADME, organism-based. On the set-up: dose 562 umol/kg, route intraperitoneal. Conditions: in vivo. In short, it runs like this:
as §1

Data set [12] is described as follows: Half life in CD1 mouse at 562 umol/kg, ip. The following applies: in vivo. The class given is ADME, organism-based. The method, boiled down: as §1
The nature of data set [13]: AUC in CD1 mouse at 562 umol/kg, ip. It is filed as ADME, organism-based. The following applies: plasma. The method, boiled down:
as §1

Data set [14] deals with HT-29. The data set can be described thus: Antitumor activity against human HT29 cells implanted in CD1 mouse assessed as clonogenic survival at 562 umol/kg, ip after 18 hrs relative to control. It is filed as functional. The method, boiled down: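 HT29 xenografts in CD-1 homozygous nude mice; single i.p. dose of drug alone, formulated as the HCl salt in 0.9% saline, 5% DMSO/saline or lactate buffer (pH 4.0). Tumors excised 18 h later, dissociated to single-cell suspensions and plated. Clonogens/g of tumor counted; surviving fraction = treated/control clonogens/g.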

The subject of data set [15] is HT-29. The data set can be described thus: Antitumor activity against human HT29 cells implanted in CD1 mouse at 562 umol/kg, ip administered 5 mins after irradiation by excision assay relative to radiation alone. The class given is functional. In short, it runs like this:
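Hypoxic-cell excision assay in HT29 xenografts in CD-1 homozygous nude mice. Mice received 20 Gy γ radiation to sterilize oxic tumor cells, then a single i.p. drug dose (HCl salt in saline, 5% DMSO/saline or pH 4.0 lactate buffer) 5 min later. Tumors excised at 18 h and plated for clonogens/g. Log cell kill = log(clonogens/g, radiation only) − log(clonogens/g, radiation plus drug).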

A short description of data set [16]: Cmax in CD1 mouse at 237 umol/kg, ip. It is filed as ADME, organism-based. Details: dose 237 umol/kg, route intraperitoneal. The following applies: in vivo. The method, boiled down: as §1
Data set [17] in a line: Half life in CD1 mouse at 237 umol/kg, ip. Conditions: in vivo. The class given is ADME, organism-based. In short, it runs like this: as §1
Data set [18] in a line: AUC in CD1 mouse at 237 umol/kg, ip. It is filed as ADME, organism-based. The following applies: plasma. In short, it runs like this:
as §1

Data set [19] can be described thus: Cmax in CD1 mouse at 750 umol/kg, ip. The following applies: in vivo. It is filed as ADME, organism-based. Details: dose 750 umol/kg, route intraperitoneal. In short, it runs like this:
as §1

Data set [20] can be described thus: Half life in CD1 mouse at 750 umol/kg, ip. The following applies: in vivo. It is filed as ADME, organism-based. In short, it runs like this:
as §1

Data set [21] is described as follows: AUC in CD1 mouse at 750 umol/kg, ip. It is filed as ADME, organism-based. Conditions: plasma. In short, it runs like this:
as §1

The nature of data set [22]: Cmax in CD1 mouse at 421 umol/kg, ip. The class given is ADME, organism-based. Details: dose 421 umol/kg, route intraperitoneal. Conditions: in vivo. The method, boiled down: as §1
Data set [23] in a line: Half life in CD1 mouse at 421 umol/kg, ip. The class given is ADME, organism-based. Conditions: in vivo. In short, it runs like this: as §1
Data set [24] can be described thus: AUC in CD1 mouse at 421 umol/kg, ip. The following applies: plasma. The class given is ADME, organism-based. The method, boiled down: as §1

Where only a bound is given, the exact number is not on record here.

As for `CCc1ccc2c(c1)[n+]([O-])c(NCCN(C)C)n[n+]2[O-]`, in data set [1], the solubility is more than 49 mM. In addition, the IC50 in the data set on HT-29 [2] turned out to be 1300 nM; in the data set on SiHa [4] it was 500 nM. Besides, the results for the “Ratio IC50” value with HT-29 [3] and in the data set on SiHa [5] were 116 and 186, respectively. The Activity with HT-29 [6] was 6.2 µM·h. Further, in the data set on Mus musculus, the MTD is 421 µmol/kg. The Cmax in [7] was determined as 21.6 µM. This compound also yielded a half-life in data set [8] of 12.7 min. The same compound gave an area under the curve (AUC) in data set [9] of 13.2 µM·h.

Regarding `[O-][n+]1nc(NCCN2CCOCC2)[n+]([O-])c2ccccc21`, in [1], the solubility was more than 49 mM. In addition, the IC50 in the data set with HT-29 [2] was determined as 17300 nM; with SiHa [4] it was 6600 nM. The “Ratio IC50” value with HT-29 [3] turned out to be 34; with SiHa [5], 44. Also, the D in the data set on HT-29 [10] was 3.63e-07 cm²/s. Further, in the data set on HT-29 [6], the Activity is 47.5 µM·h. In the data set on Mus musculus, this compound had an MTD of 562 µmol/kg. Moreover, the highest concentration (Cmax) in data set [11] was 160 µM. This compound gave a half-life in [12] of 16.5 min. In [13], this compound showed an area under the curve (AUC) of 105 µM·h. Also, the LCK in the data set on HT-29 [14] came out at 0.29; in the data set on HT-29 [15], 0.6.

Take `CCOc1ccc2c(c1)[n+]([O-])c(NCCN1CCCCC1)n[n+]2[O-]`: the solubility in data set [1] is more than 49 mM. For the same compound, the 50% inhibitory concentration (IC50) in the data set on HT-29 [2] worked out at 2200 nM; with SiHa [4], 1700 nM. Moreover, the “Ratio IC50” value is reported as 116 with HT-29 [3] and 169 in the data set with SiHa [5]. Moreover, the Activity with HT-29 [6] was determined as 36.3 µM·h. Also, the MTD in the data set with Mus musculus came out at 316 µmol/kg. The compound further displayed a Cmax in data set [16] of 9.8 µM. Besides, the half-life in data set [17] worked out at 40.1 min. The same compound gave an area under the curve (AUC) in data set [18] of 10.7 µM·h.

Consider `Cc1ccc2c(c1)[n+]([O-])c(NCCN1CCOCC1)n[n+]2[O-]`, for which the solubility in data set [1] is more than 46 mM. For the same compound, the values for the IC50 in the data set with HT-29 [2] and in the data set on SiHa [4] were 21800 nM and 8300 nM, respectively. Also, the “Ratio IC50” value with HT-29 [3] turned out to be 55; in the data set on SiHa [5], 86. The D in the data set on HT-29 [10] turned out to be 4.52e-07 cm²/s. The Activity in the data set on HT-29 [6] was found to be 134 µM·h. For the same compound, in the data set with Mus musculus, the MTD is 1000 µmol/kg. Also, in [19], the Cmax is 132 µM. In [20], this compound showed a half-life of 15.4 min. The compound further showed an area under the curve (AUC) in data set [21] of 86.8 µM·h.

Consider `Cc1ccc2c(c1)[n+]([O-])c(NCCN1CCCCC1)n[n+]2[O-]`, for which the solubility in [1] was 45 mM. The concentration for half-maximal inhibition (IC50) turned out to be 4000 nM with HT-29 [2] and 2200 nM in the data set on SiHa [4]. Moreover, the “Ratio IC50” value is listed as 58 in the data set with HT-29 [3] and 75 with SiHa [5]. Moreover, the D with HT-29 [10] is 7.49e-07 cm²/s. In addition, the Activity with HT-29 [6] amounted to 9.4 µM·h. The compound also had an MTD in the data set on Mus musculus of 237 µmol/kg. The maximum concentration (Cmax) in data set [16] was 14.9 µM. In [17], this compound registered a half-life of 16.6 min. The area under the curve (AUC) in [18] is 13.8 µM·h.

Take `Cc1ccc2c(c1)[n+]([O-])c(NCCN1C(C)CCCC1C)n[n+]2[O-]` (configuration not stated): the solubility in [1] is 48 mM. In addition, the values for the IC50 with HT-29 [2] and with SiHa [4] were 2800 nM and 800 nM, respectively. Moreover, the “Ratio IC50” value in the data set with HT-29 [3] was 126; in the data set with SiHa [5] it was 159. Besides, the D with HT-29 [10] worked out at 9.45e-07 cm²/s. Also, in the data set on HT-29 [6], the Activity is 15.4 µM·h. In the data set on Mus musculus, this compound returned an MTD of 421 µmol/kg. The highest level in data set [22] (Cmax) was 19.6 µM. Also, the half-life in data set [23] turned out to be 19.1 min. The compound also had an area under the curve (AUC) in data set [24] of 18.3 µM·h.

For `CCCN(CCC)CCNc1n[n+]([O-])c2ccc(C)cc2[n+]1[O-]`, in data set [1], the solubility amounted to 38 mM. The values for the IC50 with HT-29 [2] and in the data set with SiHa [4] were 2700 nM and 600 nM, respectively. Also, the “Ratio IC50” value was found to be 108 in the data set on HT-29 [3] and 149 in the data set with SiHa [5]. In the data set with HT-29 [10], the D was 1.48e-06 cm²/s. For the same compound, the Activity in the data set on HT-29 [6] is 38.6 µM·h. In addition, the MTD in the data set with Mus musculus was found to be 421 µmol/kg. The compound further showed a maximum concentration (Cmax) in [7] of 3.8 µM. The same compound displayed a half-life in data set [8] of 17.3 min. In data set [9], this compound showed an area under the curve (AUC) of 2.6 µM·h.
